# Measured values from ChEMBL document CHEMBL1148785, “Second generation tetrahydroquinoline-based protein farnesyltransferase inhibitors as antimalarials” (J Med Chem, 2007).
# Experiments:
# Plasmodium falciparum [1] = assay: Inhibition of Plasmodium falciparum protein farnesyltransferase at 0.5 nM by scintillation proximity assay
# Plasmodium falciparum [2] = assay: Antimalarial activity against Plasmodium falciparum 3D7; assay type: functional; settings: Plasmodium falciparum, 3D7; read-out: ED50 (the source's name)
# Outline: (§1)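 Asynchronous culture in type A+ erythrocytes at 0.5% parasitemia and 0.5% hematocrit, grown in RPMI-1640 with 20% heat-inactivated human A+ plasma. Compound was serially diluted from a top final 5 µM, with DMSO vehicle as 100% growth. Plates ran 48 h at 37 °C under 5% CO2/5% O2/90% N2, then [3H]-hypoxanthine (0.3 µCi) for 24 h. Filter-harvested counts were corrected for the uninfected-RBC background. ED50 by linear regression; duplicates averaged.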
# Plasmodium falciparum [3] = assay: Antimalarial activity against Plasmodium falciparum K1; assay type: functional; settings: Plasmodium falciparum, K1; read-out: ED50 (the source's name); outline: as §1
# Plasmodium falciparum [4] = assay: Inhibition of Plasmodium falciparum protein farnesyltransferase at 50 nM by scintillation proximity assay
# Plasmodium falciparum [5] = assay: Inhibition of Plasmodium falciparum protein farnesyltransferase at 5 nM by scintillation proximity assay
SMILES,inhibition (Plasmodium falciparum [1]),EC50 (Plasmodium falciparum [2]),EC50 (Plasmodium falciparum [3]),inhibition (Plasmodium falciparum [4]),inhibition (Plasmodium falciparum [5])
Cn1cncc1CN1CC(N(CCNC(=O)OC(C)(C)C)S(=O)(=O)c2ccccn2)Cc2cc(C#N)ccc21 (stereo not given),9%,230 nM,240 nM,91%,48%
Cn1cncc1CN1CC(N(CCCCNC(=O)OC(C)(C)C)S(=O)(=O)c2ccccn2)Cc2cc(C#N)ccc21 (stereo not given),24%,250 nM,375 nM,97%,80%
Cn1cnc(S(=O)(=O)N(CCn2cccc2)C2Cc3cc(C#N)ccc3N(Cc3cncn3C)C2)c1 (stereo not given),54%,1.8 nM,1.8 nM,99%,98%
Cn1cncc1CN1CC(N(Cc2ccccc2F)S(=O)(=O)c2cccc3nsnc23)Cc2cc(C#N)ccc21 (stereo not given),4%,700 nM,1000 nM,74%,28%
Cn1cnc(CN2CC(N(Cc3ccc(S(C)(=O)=O)cc3)S(=O)(=O)c3cn(C)cn3)Cc3cc(-c4ccccc4)ccc32)c1 (stereo not given),32%,270 nM,450 nM,98%,84%
Cn1cnc(S(=O)(=O)N(CCc2c[nH]c3ccccc23)C2Cc3cc(C#N)ccc3N(Cc3cncn3C)C2)c1 (stereo not given),55%,130 nM,130 nM,97%,91%
Cn1cnc(S(=O)(=O)N(Cc2ccc3nonc3c2)C2Cc3cc(C#N)ccc3N(Cc3cncn3C)C2)c1 (stereo not given),30%,56 nM,65 nM,99%,95%
Cc1noc(C)c1CN(C1Cc2cc(C#N)ccc2N(Cc2cncn2C)C1)S(=O)(=O)c1ccccn1 (stereo not given),17%,144 nM,965 nM,96%,93%
CC(=O)N(Cc1ccccc1F)C1Cc2cc(C#N)ccc2N(Cc2cncn2C)C1 (stereo not given),0%,650 nM,730 nM,43%,1%
Cn1cnc(S(=O)(=O)N(Cc2ccccn2)C2Cc3cc(C#N)ccc3N(Cc3cncn3C)C2)c1 (stereo not given),25%,10 nM,36 nM,98%,96%
CC(C)NC(=O)c1ccc2c(c1)CC(N(CC(=O)NC(C)(C)C)S(=O)(=O)c1cn(C)cn1)CN2Cc1cncn1C (stereo not given),14%,4000 nM,2600 nM,46%,7%
CN(CCCN(C1Cc2cc(C#N)ccc2N(Cc2cncn2C)C1)S(=O)(=O)c1ccccn1)C(=O)OC(C)(C)C (stereo not given),35%,130 nM,170 nM,86%,80%
Cn1cnc(S(=O)(=O)N(CCc2ccc(F)cc2)C2Cc3cc(C#N)ccc3N(Cc3cncn3C)C2)c1 (stereo not given),42%,50 nM,65 nM,100%,95%
Cc1oncc1S(=O)(=O)N(CC(=O)NC(C)(C)C)C1Cc2cc(C#N)ccc2N(Cc2cncn2C)C1 (stereo not given),0%,> 5000 nM,> 5000 nM,3%,0%
Cn1cncc1CN1CC(N(CCCNC(=O)OC(C)(C)C)S(=O)(=O)c2ccccn2)Cc2cc(C#N)ccc21 (stereo not given),9%,133 nM,75 nM,97%,70%
CC(=O)Nc1ccc(S(=O)(=O)N(Cc2ccccc2F)C2Cc3cc(C#N)ccc3N(Cc3cncn3C)C2)cc1 (stereo not given),4%,150 nM,150 nM,25%,4%

SMILES,inhibition (Plasmodium falciparum [1]),EC50 (Plasmodium falciparum [2]),EC50 (Plasmodium falciparum [3]),inhibition (Plasmodium falciparum [4]),inhibition (Plasmodium falciparum [5])
COC(=O)N1CCC(CN(C2Cc3cc(C#N)ccc3N(Cc3cncn3C)C2)S(=O)(=O)c2sccc2C)CC1 (stereo not given),18%,55 nM,75 nM,95%,66%
COC(=O)N1CCC(CN(C2Cc3cc(C#N)ccc3N(Cc3cncn3C)C2)S(=O)(=O)c2cccc(F)c2)CC1 (stereo not given),39%,90 nM,150 nM,93%,86%
COC(=O)N1CCC(CN(C2Cc3cc(C#N)ccc3N(Cc3cncn3C)C2)S(=O)(=O)c2cncn2C)CC1 (stereo not given),72%,3 nM,1.6 nM,99%,99%
Cn1cc(S(=O)(=O)N(Cc2ccccc2F)C2Cc3cc(C#N)ccc3N(Cc3cncn3C)C2)cn1 (stereo not given),23%,175 nM,175 nM,94%,62%
COCCCCCN(C1Cc2cc(C#N)ccc2N(Cc2cncn2C)C1)S(=O)(=O)c1ccccn1 (stereo not given),17%,189 nM,932 nM,96%,65%
CC(C)NC(=O)N1CCC(CN(C2Cc3cc(C#N)ccc3N(Cc3cncn3C)C2)S(=O)(=O)c2ccccn2)CC1 (stereo not given),93%,65 nM,45 nM,100%,38%
Cn1cncc1CN1CC(N(Cc2cccc3nsnc23)S(=O)(=O)c2ccccn2)Cc2cc(C#N)ccc21 (stereo not given),12%,175 nM,98 nM,85%,31%
Cn1cncc1CN1CC(N(Cc2ccccc2F)S(=O)(=O)c2ccccc2)Cc2cc(C#N)ccc21 (stereo not given),10%,730 nM,750 nM,86%,44%
COC(=O)c1ccnc(CN(C2Cc3cc(C#N)ccc3N(Cc3cncn3C)C2)S(=O)(=O)c2cn(C)cn2)c1 (stereo not given),46%,620 nM,163 nM,100%,98%
Cn1cncc1CN1CC(N(Cc2ccc(S(C)(=O)=O)cc2)S(=O)(=O)c2cncn2C)Cc2cc(C#N)ccc21 (stereo not given),84%,< 20 nM,< 20 nM,100%,100%
Cn1cncc1CN1CC(N(CCc2ccccc2C(F)(F)F)S(=O)(=O)c2ccccn2)Cc2cc(C#N)ccc21 (stereo not given),1%,300 nM,1500 nM,95%,53%
CN(C1Cc2cc(-c3ccccc3)ccc2N(Cc2cn(C)cn2)C1)S(=O)(=O)c1cn(C)cn1 (stereo not given),10%,> 5000 nM,> 5000 nM,88%,38%
CCS(=O)(=O)N(CC1CCN(C(=O)OC)CC1)C1Cc2cc(C#N)ccc2N(Cc2cncn2C)C1 (stereo not given),0%,4100 nM,> 5000 nM,44%,0%
Cn1cnc(CN2CC(N(CC(=O)NC(C)(C)C)S(=O)(=O)c3ccccc3)Cc3cc(-c4ccccc4)ccc32)c1 (stereo not given),0%,2800 nM,2800 nM,8%,0%
Cn1cncc1CN1CC(N(CC2CCN(C(=O)C3CCCC3)CC2)S(=O)(=O)c2ccccn2)Cc2cc(C#N)ccc21 (stereo not given),94%,58 nM,50 nM,100%,39%
COC(=O)N1CCC(CN(C2Cc3cc(C#N)ccc3N(Cc3cncn3C)C2)S(=O)(=O)c2cccc3nsnc23)CC1 (stereo not given),20%,140 nM,160 nM,98%,84%
